Measurements as given in ChEMBL document CHEMBL5150070, “Tricyclic SpiroLactams Kill Mycobacteria In Vitro and In Vivo by Inhibiting Type II NADH Dehydrogenases” (J Med Chem, 2022).
≈ marks a conversion by molar mass, not a printed value. Calls of active or inactive are those of the source. The rule behind the calls is not given here.

Assays:
[1] = test system: Mycobacterium tuberculosis; test: Antimycobacterial activity against Mycobacterium tuberculosis H37Rv assessed as reduction in bacterial cell growth by measuring resazurin reduction incubated for 6 days by fluorescence microplate based assay; type: functional; settings: time 6 day
[2] = biological target: Type II NADH:quinone oxidoreductase Ndh (Mycobacterium tuberculosis, UniProt P95160); test: Inhibition of Mycobacterium tuberculosis recombinant type II NADH dehydrogenase ndh expressed in Escherichia coli assessed as rate of NADH oxidation in the presence of an electron acceptor menadione
How it was run: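 Purified N-terminal MBP-tagged Mtb Ndh (Rv1854c) expressed in E. coli, 70 nM, with 500 µM NADH in 50 mM HEPES pH 7.1 (K₂HPO₄). Compound pre-incubated 15 min at 25°C, reaction started with 100 µM menadione. NADH oxidation followed at 340 nm every 60 s. Rate taken from linear slope; IC50 is the mean ± SD of at least 3 independent experiments.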

[3] = biological target: T1, Type II NADH:quinone oxidoreductase NdhA (Mycobacterium tuberculosis, UniProt P95200); test: Inhibition of Mycobacterium smegmatis MC2 155 recombinant ndhA assessed as rate of NADH oxidation in the presence of an electron acceptor menadione; set-up: species or system Mycolicibacterium smegmatis
T1 sequence (P95200 whole entry): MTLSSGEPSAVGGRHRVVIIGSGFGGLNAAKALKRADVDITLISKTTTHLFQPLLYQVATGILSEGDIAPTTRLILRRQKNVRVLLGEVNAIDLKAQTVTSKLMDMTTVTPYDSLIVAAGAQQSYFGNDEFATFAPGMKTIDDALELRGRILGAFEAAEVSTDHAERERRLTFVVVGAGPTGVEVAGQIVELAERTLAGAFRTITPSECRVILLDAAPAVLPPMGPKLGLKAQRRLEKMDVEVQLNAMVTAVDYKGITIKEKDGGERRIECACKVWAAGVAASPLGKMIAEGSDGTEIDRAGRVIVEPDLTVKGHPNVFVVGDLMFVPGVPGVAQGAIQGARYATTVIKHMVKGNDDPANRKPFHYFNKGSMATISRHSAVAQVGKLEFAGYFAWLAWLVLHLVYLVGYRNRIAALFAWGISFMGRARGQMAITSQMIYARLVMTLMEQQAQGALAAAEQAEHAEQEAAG

[4] = Toxicity in noninfected zebrafish larvae assessed as larval development; set-up: species or system Danio rerio; settings: in vivo
[5] = test system: Mycolicibacterium smegmatis; test: Antibiotic activity against Mycobacterium smegmatis mc2155 assessed as reduction in bacterial cell growth by measuring resazurin reduction incubated for 6 days by fluorescence microplate based assay; type: functional; settings: mc2155, 144 h, time 6 day
[6] = test system: Mycobacterium tuberculosis; test: Inhibition of Ndh2 in Mycobacterium tuberculosis assessed as decrease in ATP concentration measured after 24 hrs; settings: DDE = dose-dependent effect
How it was run: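 Log-phase H37Rv diluted to OD600 0.01 in complete 7H9 and exposed in 96-well plates to compound added from a 100× DMSO stock, at 37°C. ATP measured with BacTiter-Glo luminescence after 4 and 24 h; three independent experiments.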

Mycobacterium marinum [7] = test: In vivo antimycobacterial efficacy in Mycobacterium marinum expressing Wasabi infected zebrafish larvae assessed as prolongation of survival at 9.6 uM treated for 4 days after 1 day post infection; type: functional, organism-based; settings: time 4.0 day
How it was run: (§1)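 Golden mutant or Tg(mpeg1:mCherry) zebrafish embryos were dechorionated and anaesthetised in 0.016% tricaine. At 30 hpf, 2–3 nL containing about 200–250 cfu of Wasabi-expressing M. marinum M (pTEC15) was injected into the caudal vein. The inoculum was confirmed by plating on 7H10. Embryos were kept in E3 at 28.5 °C, 12 per well, to follow infection and survival.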

[8] = Octanol/PBS partition coefficient, logD of compound at pH 7.4 measured after 2 hrs by shake flask method; type: physicochemical; settings: octanol/water, pH 7.4, 2 h
How it was run: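 A 10 mM DMSO stock was diluted 50-fold into 1:1 octanol:PBS pH 7.4 and shaken gently for 2 h at room temperature. Each phase was diluted 50-fold in MeOH and quantified by LC-MS/MS. LogD = log of the octanol/PBS concentration ratio from mass signals. Run in triplicate.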

[9] = test system: Mycobacterium tuberculosis; test: Bactericidal activity against Non-replicating Mycobacterium tuberculosis ss18b-lux assessed as decrease in colony forming unit measured at 4.8 uM after 1 weeks; type: functional
How it was run: (§2)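 Streptomycin-dependent 18b-lux starved of streptomycin for 14 days (OD600 reset to 0.2 on days 7 and 13) to become non-replicating. Diluted to OD600 0.15 on dispensed compound and held at 37°C. On day 7, active wells plated on 7H11-OADC with 50 µg/mL streptomycin and incubated up to 8 weeks for cfu.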

[10] = test system: Mycobacterium tuberculosis; test: Bactericidal activity against Non-replicating Mycobacterium tuberculosis ss18b-lux model assessed as decrease in luminescence at 10 to 10000 nM; type: functional, organism-based; settings: dose 10-10000 nM, TDE = time-dependent effect
How it was run: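 Non-replicating streptomycin-starved 18b-lux (14-day starvation) diluted to OD600 0.15 in white 96-well plates with compound and incubated at 37°C. Luminescence read on days 1, 2, 5 and 7 and expressed relative to no-antibiotic controls (n ≥ 3).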

Mycobacterium marinum [11] = test: Antibiotic activity against Mycobacterium marinum M strain assessed as reduction in bacterial cell growth by measuring resazurin reduction incubated for 6 days by fluorescence microplate based assay; type: functional; settings: 144 h, time 6 day
Mycobacterium avium = test: Antibiotic activity against Mycobacterium avium TMC 724, ATCC-25291 assessed as reduction in bacterial cell growth by measuring resazurin reduction incubated for 6 days by fluorescence microplate based assay; type: functional; settings: TMC 724, ATCC-25291, 144 h, time 6 day
Escherichia coli [12] = test: Antibiotic activity against Escherichia coli deltatolC BW25113 deltatolC assessed as reduction in bacterial cell growth by measuring resazurin reduction incubated for 6 days by fluorescence microplate based assay; type: functional; settings: 144 h, time 6 day
How it was run: (§3)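 E. coli BW25113, E. coli ΔtolC and S. aureus SH1000 were cultured and tested in cation-adjusted Mueller Hinton II broth. Viability was read by adding resazurin and measuring resorufin fluorescence at Ex 530 nm / Em 590 nm.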

[13] = Toxicity in noninfected zebrafish larvae assessed as toxic effect; set-up: species or system Danio rerio; settings: in vivo
Escherichia coli [14] = test: Antibiotic activity against Escherichia coli BW25113 assessed as reduction in bacterial cell growth by measuring resazurin reduction incubated for 6 days by fluorescence microplate based assay; type: functional; settings: BW25113, 144 h, time 6 day; how it was run: as §3
[15] = test system: Mycobacterium tuberculosis; test: Inhibition of Ndh2 in Mycobacterium tuberculosis assessed as increase in NADH/NAD+ ratio at 600 nM measured after 24 hrs
How it was run: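 Mid-log H37Rv diluted to OD600 0.3 and exposed to compound at 37°C for 2 and 24 h. Pellets extracted in 0.2 M HCl (NAD⁺) or 0.2 M NaOH (NADH), bead-milled, heated 55°C 10 min, neutralised. NAD/NADH-Glo luminescence read against an NADH standard curve, corrected for OD600. Three independent experiments, duplicate technical replicates.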

Bacillus subtilis = test: Antibiotic activity against Bacillus subtilis ATCC6633 assessed as reduction in bacterial cell growth by measuring resazurin reduction incubated for 6 days by fluorescence microplate based assay; type: functional; settings: ATCC6633, 144 h, time 6 day
[16] = test system: Mycobacterium tuberculosis; test: Bactericidal activity against replicating Mycobacterium tuberculosis H37Rv assessed as reduction in colony forming unit measured at 2 to 4 times of MIC after 1 to 2 weeks; type: functional; settings: time 1-2 weeks
How it was run: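 Mid-log H37Rv in 7H9-GTy-OADC diluted to OD600 0.02 (~1×10⁶ cfu/mL) and exposed to compound in 96-well replica plates for 1 or 2 weeks. For the 3 lowest concentrations without visible growth, serial 10-fold dilutions plated on 7H11-OADC and cfu counted over 6 weeks at 37°C. Four independent experiments; log10 cfu/mL ± SD.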

Mycobacterium marinum [17] = test: In vivo antimycobacterial efficacy in Mycobacterium marinum expressing Wasabi infected zebrafish larvae assessed as prevention of bacterial load using fluorescence pixel count determination at 0.5 ug/ml treated for 2 to 4 days after 1 day post infection; type: functional, organism-based; settings: dose 0.5 µg/ml, time 2-4 day; how it was run: as §1
Mycobacterium marinum [18] = test: In vivo antimycobacterial efficacy in Mycobacterium marinum expressing Wasabi infected zebrafish larvae assessed as prolongation of survival treated for 4 days after 1 day post infection; type: functional, organism-based; settings: dose 0.3-1.2 µM, time 4.0 day, DDE = dose-dependent effect; how it was run: as §1
Mycobacterium marinum [19] = test: In vivo antimycobacterial efficacy in Mycobacterium marinum expressing Wasabi infected zebrafish larvae assessed as prolongation of survival time at 4.8 uM treated for 4 days after 1 day post infection; type: functional; settings: time 4 day
[20] = Metabolic stability in mouse liver microsomes; type: ADME, Microsome
Staphylococcus aureus = test: Antibiotic activity against Staphylococcus aureus SH1000 assessed as reduction in bacterial cell growth by measuring resazurin reduction incubated for 6 days by fluorescence microplate based assay; type: functional; settings: SH1000, 144 h, time 6 day; how it was run: as §3
[21] = test system: Mycobacteroides abscessus; test: Antibiotic activity against Mycobacterium abscessus CIP104536, Smooth variant assessed as reduction in bacterial cell growth by measuring resazurin reduction incubated for 6 days by fluorescence microplate based assay; type: functional; settings: 144 h, time 6 day
Pseudomonas aeruginosa = test: Antibiotic activity against Pseudomonas aeruginosa POA1 assessed as reduction in bacterial cell growth by measuring resazurin reduction incubated for 6 days by fluorescence microplate based assay; type: functional; settings: POA1, 144 h, time 6 day
[22] = test system: Mycobacterium tuberculosis; test: Antimycobacterial activity against Mycobacterium tuberculosis H37Rv infected in human A-THP1 macrophages assessed as viability of infected macrophages incubated for 96 hrs by fluorescence microplate assay; type: functional, organism-based
How it was run: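 THP-1 cells differentiated with 50 ng/mL PMA for 72 h, infected with log-phase H37Rv (MOI 10, 2 h), and extracellular bacteria killed with 50 µg/mL amikacin for 1 h. Cells detached and seeded at 5×10⁵/mL in RPMI-10% FBS with PMA onto pre-dispensed compound, 96 h at 37°C, 5% CO₂. Macrophage viability by 0.05% resazurin fluorescence.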

[23] = test system: Mycobacterium tuberculosis; test: Antibiotic activity against Mycobacterium tuberculosis H37Rv assessed as reduction in bacterial cell growth by measuring resazurin reduction incubated for 6 days by fluorescence microplate based assay; type: functional; settings: 144 h, time 6 day
Acinetobacter baumannii = test: Antibiotic activity against Acinetobacter baumannii LMG-17978 assessed as reduction in bacterial cell growth by measuring resazurin reduction incubated for 6 days by fluorescence microplate based assay; type: functional; settings: LMG-17978, 144 h, time 6 day
[24] = test system: Mycobacteroides abscessus; test: Antibiotic activity against Mycobacterium abscessus CIP104536, Rough variant assessed as reduction in bacterial cell growth by measuring resazurin reduction incubated for 6 days by fluorescence microplate based assay; type: functional; settings: 144 h, time 6 day
[25] = test system: Mycobacterium tuberculosis; test: Bactericidal activity against Non-replicating Mycobacterium tuberculosis ss18b-lux assessed as bacterial killing by measuring CFU after 1 week; type: functional, organism-based; settings: time 1.0 weeks, DDE = dose-dependent effect; how it was run: as §2
Mycobacterium marinum [26] = test: in vivo antimycobacterial efficacy in Mycobacterium marinum infected zebrafish larvae assessed as reduction in bacterial burden at 0.25 to 2 micog/ml measured after 2 to 4 days off post infection; type: functional, organism-based; settings: time 2-4 day
Klebsiella pneumoniae = test: Antibiotic activity against Klebsiella pneumoniae LMG 2095 assessed as reduction in bacterial cell growth by measuring resazurin reduction incubated for 6 days by fluorescence microplate based assay; type: functional; settings: LMG 2095, 144 h, time 6 day
Mycobacterium marinum [27] = test: In vivo antimycobacterial efficacy in Mycobacterium marinum expressing Wasabi infected zebrafish larvae assessed as prevention of bacterial infection foci at 0.25 to 2 ug/ml treated for 2 to 4 days after 1 day post infection; type: functional, organism-based; settings: dose 0.25-2 µg/ml, time 2-4 day; how it was run: as §1
[28] = test system: Mycobacterium tuberculosis; test: Bactericidal activity against Non-replicating Mycobacterium tuberculosis ss18b-lux assessed as decrease in colony forming unit measured at 1 uM after 1 weeks; type: functional; how it was run: as §2

Sequence of Type II NADH:quinone oxidoreductase Ndh (P95160 whole entry): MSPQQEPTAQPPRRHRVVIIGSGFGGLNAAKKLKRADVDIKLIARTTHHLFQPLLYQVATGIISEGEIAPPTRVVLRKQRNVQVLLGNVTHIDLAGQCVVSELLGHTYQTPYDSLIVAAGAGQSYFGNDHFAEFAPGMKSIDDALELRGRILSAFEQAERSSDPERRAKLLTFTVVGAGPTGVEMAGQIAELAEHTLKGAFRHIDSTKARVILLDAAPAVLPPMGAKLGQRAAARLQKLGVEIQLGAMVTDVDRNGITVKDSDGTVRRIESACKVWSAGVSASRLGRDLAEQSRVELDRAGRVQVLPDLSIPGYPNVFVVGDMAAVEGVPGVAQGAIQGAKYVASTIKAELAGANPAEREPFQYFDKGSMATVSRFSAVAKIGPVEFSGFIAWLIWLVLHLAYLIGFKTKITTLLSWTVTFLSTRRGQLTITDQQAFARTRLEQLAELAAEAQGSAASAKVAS

CC[C@H](C)[C@H]1CO[C@]23CCN(Cc4ccccc4)C[C@H]2CCC(=O)N13
MIC98 [1]: 9.5 µM (≈ 3.25 µg/mL)

CC(C)[C@H]1CO[C@]23CCN(Cc4ccc(Cl)cc4)C[C@H]2CCC(=O)N13
IC50 [2]: 28 nM
IC50 [3]: 96 nM
MIC98 [1]: 0.25 µM (≈ 0.0907 µg/mL)

CC(C)[C@H]1CO[C@]23CCN(Cc4ccc(OC(F)(F)F)cc4)C[C@H]2CCC(=O)N13
Activity [4]: Non-Toxic
MIC [5]: 1.3 µM (≈ 0.536 µg/mL)
inhibition [6]: Dde
Activity (Mycobacterium marinum [7]): Active
logD [8]: 3.9
Activity [9]: 1 log10CFU
Activity [10]: Tde
MIC (Mycobacterium marinum [11]): 0.16 µM (≈ 0.066 µg/mL)
MIC (Mycobacterium avium): 0.38 µM (≈ 0.157 µg/mL)
MIC (Escherichia coli [12]): 100 µM (≈ 41.2 µg/mL)
Activity [13]: Non-Toxic
MIC (Escherichia coli [14]): > 100 µM
inhibition [15]: Active
MIC (Bacillus subtilis): > 100 µM
Activity [16]: 0.8 log10CFU
Activity (Mycobacterium marinum [17]): Active
Activity (Mycobacterium marinum [18]): Dde
Time (Mycobacterium marinum [19]): 3 days
Drug metabolism [20]: Metabolite_Detected
MIC98 [1]: 0.13 µM (≈ 0.0536 µg/mL)
MIC (Staphylococcus aureus): > 100 µM
MIC [21]: 8.1 µM (≈ 3.34 µg/mL)
MIC (Pseudomonas aeruginosa): > 100 µM
IC50 [22]: 360 nM
MIC [23]: 0.13 µM (≈ 0.0536 µg/mL)
MIC (Acinetobacter baumannii): > 100 µM
MIC [24]: 8.1 µM (≈ 3.34 µg/mL)
Activity [25]: Dde
Activity (Mycobacterium marinum [26]): Active
MIC (Klebsiella pneumoniae): > 100 µM
Activity (Mycobacterium marinum [27]): Active

NNC(=O)c1ccncc1 [ISONIAZID]
IC50 [22]: 204 nM

O=C1CC[C@@H]2CN(Cc3ccccc3)CC[C@@]23OC[C@H](C2CC2)N13
MIC98 [1]: 37.5 µM (≈ 12.2 µg/mL)

CC[C@H]1CO[C@]23CCN(Cc4ccccc4)C[C@H]2CCC(=O)N13
MIC98 [1]: 18.8 µM (≈ 5.91 µg/mL)

COc1nc2ccc(Br)cc2cc1[C@@H](c1ccccc1)[C@@](O)(CCN(C)C)c1cccc2ccccc12 [BEDAQUILINE]
Activity [10]: Tde
IC50 [22]: 34 nM
Activity [28]: 1 log10CFU
